Source: ChEMBL document CHEMBL2029255, “Quantitative and site-directed chemical modification of hypocrellins toward direct drug delivery and effective photodynamic activity” (J Med Chem, 2012)
≈ marks a conversion by molar mass, not a printed value. Calls of active or inactive are those of the source. The rule behind the calls is not given here.

Assays:
[1] = Solubility of the compound in phosphate buffered saline at pH 7.4 after 12 hrs; format: physicochemical
How it was run: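 Compound dissolved in PBS (pH 7.4) at a series of concentrations, kept 12 h in dark; absorption spectra recorded and absorbance plotted against concentration to derive solubility; mean of three independent experiments ± SEM.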

[2] = Photosensitization activity of the compound assessed as singlet oxygen production by DPA-bleaching method; format: physicochemical
[3] = Drug uptake in liposomes after 5 hrs; format: ADME, subcellular, Liposome; conditions: artificial membrane
How it was run: (§1)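 Liposomes of egg phosphatidylcholine and cholesterol (film-ultrasonic method), 0.08 g/L in PBS pH 7.4. Compound from DMSO stock (2 mg/mL) diluted in PBS to 0–8 μM final, added to liposomes with stirring; absorption spectra recorded over time; peak absorbance plotted against concentration at the equilibration time (2, 4 or 5 h, depending on compound).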

[4] = tested on: BGC-823; experiment: Cytotoxicity against human BGC823 cells assessed as cell death up to 76 nM after 24 hrs by MTT assay; format: functional, cell-based
How it was run: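 Dark toxicity: BGC823 cells in DMEM/5% FBS seeded at 5 × 10^5 cells/mL, 24 h at 37 °C, 5% CO2; photosensitizer (0–76 nM) in FBS-free DMEM 5 h in dark; fresh medium, no irradiation, 24 h in dark; survival by MTT (90 min), formazan in DMSO, OD 570 nm.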

[5] = tested on: BGC-823; experiment: Cytotoxicity against human BGC823 cells assessed as cell death preincubated for 5 hrs in dark condition followed by irradiation with a 532 nm laser of 20 J/cm2 for 1000 seconds measured after 24 hrs by MTT assay; format: functional, cell-based; conditions: BGC-823, light or radiation study
How it was run: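 BGC823 cells in DMEM/5% FBS seeded at 5 × 10^5 cells/mL, 24 h at 37 °C, 5% CO2; photosensitizer (0, 19, 38, 57, 76 nM) in FBS-free DMEM, 5 h in dark; medium replaced, 532 nm laser irradiation 20 J/cm2 (20 mW/cm2) for 1000 s; 24 h dark; MTT 90 min, DMSO, OD 570 nm. IC50 = concentration killing 50% of cells.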

[6] = 1-Octanol-phosphate buffered saline partition coefficient of the compound at pH 7.4
[7] = tested on: BGC-823; experiment: Cellular uptake in human BGC823 cells at 1 uM after 5 hrs by laser confocal fluorescence microscope analysis; format: ADME, cell-based; conditions: bgc-823, 5 h
How it was run: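 BGC823 cells seeded on coverslips at 1 × 10^5, grown overnight at 37 °C, 5% CO2; medium removed, incubated with compound (1 μM) 5 h at 37 °C; rinsed three times with PBS, imaged by confocal microscopy with 488 nm argon laser excitation, emission 650–750 nm collected. Control without photosensitizer.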

[8] = Drug uptake in liposomes after 4 hrs; format: ADME, subcellular, Liposome; conditions: artificial membrane; how it was run: as §1
[9] = Drug uptake in liposomes after 2 hrs; format: ADME, subcellular, Liposome; conditions: artificial membrane; how it was run: as §1

Compound	solubility at 12 h [1] [µg/mL]	Drug uptake [3] [µM]	PC [6]	Drug uptake [7]	Drug uptake [8] [µM]	Drug uptake [9] [µM]	Activity [2]	Activity [4]	IC50 [5] [nM]
COC1=C(C(C)=O)C2=C(C)Cc3c(OC)c(=O)c(O)c4cc(OC)c5c(OC)cc(O)c6c(c2c3c4c56)C1=O	4.6 (≈ 0.0087 mM)	7	–	–	–	–	0.76	inactive	40
COc1c2c3c4c(c(OC)c(=O)c5c(O)cc(OC)c(c6c(OC)cc(O)c(c1=O)c63)c54)C(/C(C)=N/CCCCCS(=O)(=O)O)=C(C)C2	1700 (≈ 2.51 mM)	–	9	Active	6.5	–	0.98	inactive	22
COc1c2c3c4c(c(OC)c(=O)c5c(O)cc(OC)c(c6c(OC)cc(O)c(c1=O)c63)c54)C(/C(C)=N/CCCCCCS(=O)(=O)O)=C(C)C2	200 (≈ 0.289 mM)	–	–	–	–	–	1.01	–	–

Now from value to compound, other results behind:

solubility at 12 h [1] [µg/mL]	Drug uptake [3] [µM]	PC [6]	Drug uptake [7]	Drug uptake [8] [µM]	Drug uptake [9] [µM]	Compound	Activity [2]	Activity [4]	IC50 [5] [nM]
9200 (≈ 14.8 mM)	–	2.2	–	–	3	COc1c2c3c4c(c(NCCS(=O)(=O)O)c(=O)c5c(O)cc(OC)c(c6c(OC)cc(O)c(c1=O)c63)c54)CC(C)=C2C(C)=O	–	–	–
6600 (≈ 10.2 mM)	–	4.8	–	–	–	COc1c2c3c4c(c(OC)c(=O)c5c(O)cc(OC)c(c6c(OC)cc(O)c(c1=O)c63)c54)C(/C(C)=N/CCCS(=O)(=O)O)=C(C)C2	–	–	–
3900 (≈ 5.88 mM)	–	7.5	–	–	–	COc1c2c3c4c(c(OC)c(=O)c5c(O)cc(OC)c(c6c(OC)cc(O)c(c1=O)c63)c54)C(/C(C)=N/CCCCS(=O)(=O)O)=C(C)C2	0.94	inactive	54
